Screens deposited in PubChem BioAssay by Broad Institute.
Shown is part of a subset that was picked to be rich in hits.
T cruzi intra = inhibitors of intracellular Trypanosoma cruzi; intracellular Trypanosoma cruzi in host cells, plate reader; activity score (inhibition), % at 5.01 µM; 4.9% of 22,000 active; AID 651903; in the data active = activity score above about 55%; inconclusive = no clear call, values can overlap the other calls;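 note: parasites and compound incubated about four days before reading; 0% = median of neutral control wells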
A1 apoptosis 2 = compounds inhibiting A1, read as caspase activation; MEF A1-2A-BIM cells, caspase-Glo luminescence, 3 h; percent of clofoctol response, DMSO zero; caspase activation, % (no concentration beside the values); 24,000 tested, under 10 active; in the data active = caspase activation above about 5.9%; inconclusive = no clear call, values can overlap the other calls; inactive = below about 2.2%
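Evaluation: Caspase-3/7 activity from luminescence increase | Assay system: A1-2A-BIM mouse embryonic fibroblasts | Quantity: 2500 MEF cells/well | Medium: RPMI-1640 plus 10% FBS | Detection: Caspase-Glo 3/7 luminescence, 1 h at room temperature | Dosing: 50 nL compound per well, pinned | Timing: Cells settled overnight, compound exposure 3 h at 37 °C, 5% CO2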
INS-1E ATP HTS = preserves ATP levels in cytokine-treated INS-1E cells. INS-1E cytokine-induced death, ATP luminescence, 48 h; normalised: neutral wells 0, positive control 100. protection from cytokine-induced ATP loss, % at 10 µM. 0.1% of 20,000 active;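 active = mean replicate protection from cytokine-induced ATP loss at least 50% and at least 75% of replicates each reaching 50%; inconclusive = meets only one of the two criteria, mean or replicate share; inactive = fails both the mean and replicate share criteria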
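assay system = INS-1E rat insulinoma cells | amount = 8000 cells per well | medium = phenol-red-free RPMI with 5% fetal bovine serum | doses = one compound concentration, pin transfer | timing = 48 h cytokine plus compound treatment, 10 min reagent incubation | also added = IL-1β, TNF-α and IFN-γ cytokine mix | signal = CellTiter-Glo luminescence measuring cellular ATP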
Numbers without * were called inactive; u = inconclusive; x = not tested or not shown.

SMILES	T cruzi intra	A1 apoptosis 2	INS-1E ATP HTS
C[C@H]1CCCCO[C@H](CN(C)C(=O)Nc2cccc3ccccc23)[C@@H](C)CN([C@@H](C)CO)C(=O)c2cc(NC(=O)Cc3ccccc3)ccc2O1	x	-0.8	x
COc1cccc(-c2cnc3c(c2)C(=O)N([C@H](C)CO)C[C@H](C)[C@H](CN(C)C)O3)c1	75.9*	0.9	x
C[C@H](CO)N1C[C@H](C)[C@@H](CN(C)Cc2ccc(Cl)c(Cl)c2)Oc2c(NC(=O)c3ccc(-c4nccs4)cc3)cccc2C1=O	62.2*	-0.9	-31.7
C[C@@H]1CCCCO[C@H](CN(C)C(=O)Nc2ccc(C(F)(F)F)cc2)[C@@H](C)CN([C@H](C)CO)C(=O)c2cc(NC(=O)c3ccccc3)ccc2O1	58.6*	x	-7.8
COc1ccc(S(=O)(=O)Nc2ccc3c(c2)CC(=O)N([C@@H](C)CO)C[C@@H](C)[C@@H](CN(C)S(=O)(=O)c2ccc(F)cc2)O3)cc1	63.5*	x	-8.0
C[C@H](CO)N1C[C@H](C)[C@H](CN(C)Cc2ccc(C(=O)Nc3ccccc3N)cc2)Oc2ccc(NC(=O)Cc3ccccc3)cc2CC1=O	64.5*	x	44.8
O=C(CCCCCC(=O)N/N=C/c1c[nH]c2ccccc12)NO	-1.0	x	90.7*
C[C@@H]1CN([C@H](C)CO)C(=O)Cc2cc(NC(=O)Nc3ccc4c(c3)OCO4)ccc2O[C@H]1CN(C)C(=O)Nc1ccc(C(F)(F)F)cc1	-8.6	x	-0.5
Cc1ccc(S(=O)(=O)N(C)C[C@H]2Oc3c(NC(=O)c4nc5ccccc5s4)cccc3C(=O)N([C@H](C)CO)C[C@H]2C)cc1	16.0	x	4.2
COc1ccc(S(=O)(=O)N(C)C[C@@H]2Oc3ccc(NC(=O)Nc4ccc(C(F)(F)F)cc4)cc3CC(=O)N([C@@H](C)CO)C[C@H]2C)cc1	x	0.0	x
C[C@@H]1CN([C@@H](C)CO)C(=O)c2cccc(NS(=O)(=O)c3ccc(F)cc3)c2O[C@@H]1CN(C)Cc1ccc(C(=O)Nc2ccccc2N)cc1	51.5	x	26.2
C[C@@H]1CCCCO[C@@H](CN(C)Cc2ccc(Cl)c(Cl)c2)[C@@H](C)CN([C@H](C)CO)C(=O)c2cc(NC(=O)c3ccccc3)ccc2O1	65.3*	-1.1	-43.1
C[C@@H]1CCCCO[C@H](CN(C)Cc2ccc(Cl)c(Cl)c2)[C@H](C)CN([C@@H](C)CO)C(=O)c2cc(NC(=O)Nc3ccc(F)cc3)ccc2O1	x	-1.7	x
CNC[C@H]1OCCCC[C@H](C)Oc2ccc(NC(=O)NC(C)C)cc2C(=O)N([C@@H](C)CO)C[C@@H]1C	x	-0.5	x
Cc1ccc(S(=O)(=O)N(C)C[C@H]2OCCCC[C@H](C)Oc3ccc(NC(=O)Nc4ccc5c(c4)OCO5)cc3C(=O)N([C@H](C)CO)C[C@H]2C)cc1	x	1.0	x
C[C@H](CO)N1C[C@H](C)[C@H](CN(C)S(=O)(=O)c2ccccc2)Oc2ccc(NC(=O)Nc3ccc(C(F)(F)F)cc3)cc2CC1=O	76.6*	x	-68.2
CNC[C@@H]1Oc2ccc(NC(=O)CCC(F)(F)F)cc2C(=O)N([C@@H](C)CO)C[C@H]1C	-7.7	0.2	x
C[C@H]1CN([C@@H](C)CO)C(=O)Cc2cc(N(C)C)ccc2O[C@@H]1CN(C)Cc1ccc(C(=O)Nc2ccccc2N)cc1	70.1*	x	5.5
Cc1noc(C)c1NC(=O)Nc1ccc2c(c1)C(=O)N([C@H](C)CO)C[C@H](C)[C@@H](CN(C)S(=O)(=O)c1ccccc1)OCCCC[C@H](C)O2	x	-0.3	x
C[C@@H]1CN([C@H](C)CO)C(=O)c2cccc(NC(=O)c3ccc(-c4nccs4)cc3)c2O[C@H]1CN(C)Cc1ccccc1	38.6	-1.0	-13.2
C[C@@H]1CN([C@@H](C)CO)C(=O)c2cccc(NC(=O)Nc3ccc4c(c3)OCO4)c2O[C@@H]1CN(C)Cc1ccc(C(=O)O)cc1	-17.4	x	2.9
C[C@H]1CN([C@@H](C)CO)C(=O)c2cccc(NC(=O)Nc3ccc(C(F)(F)F)cc3)c2O[C@H]1CN(C)C(=O)Nc1ccc(C(F)(F)F)cc1	48.4	x	-2.9
Cc1noc(C)c1NC(=O)Nc1cccc2c1O[C@@H](CN(C)C(=O)Nc1cccc3ccccc13)[C@@H](C)CN([C@@H](C)CO)C2=O	-40.2	x	11.1
COc1ccc(S(=O)(=O)Nc2ccc3c(c2)CC(=O)N([C@H](C)CO)C[C@H](C)[C@H](CN(C)Cc2ccc(C(=O)Nc4ccccc4N)cc2)O3)cc1	59.2*	0.0	53.0*
C[C@H]1CN([C@@H](C)CO)C(=O)Cc2cc(NS(=O)(=O)c3cn(C)cn3)ccc2O[C@H]1CN(C)C(=O)Nc1ccc(C(F)(F)F)cc1	-4.3	0.3	5.9
SMILES	T cruzi intra	A1 apoptosis 2	INS-1E ATP HTS
C[C@H]1CN([C@@H](C)CO)C(=O)Cc2cc(NS(=O)(=O)c3ccc(Cl)cc3)ccc2O[C@H]1CN(C)Cc1ccccc1	75.5*	x	-4.9
C[C@H]1CN([C@@H](C)CO)C(=O)Cc2cc(NC(=O)Nc3cccc4ccccc34)ccc2O[C@@H]1CN(C)Cc1ccccc1	58.0*	x	-16.3
C[C@H](CO)N1C[C@H](C)[C@H](CN(C)C(=O)Nc2ccccc2)Oc2ncc(-c3cccc(C(F)(F)F)c3)cc2C1=O	63.9*	-0.6	x
Cc1ccc(S(=O)(=O)Nc2ccc3c(c2)C(=O)N([C@@H](C)CO)C[C@H](C)[C@H](CN(C)S(C)(=O)=O)O3)cc1	5.4	x	2.0
C[C@@H]1CN([C@@H](C)CO)C(=O)c2cccc(NC(=O)c3nc4ccccc4s3)c2O[C@@H]1CN(C)Cc1ccc(C(=O)O)cc1	-2.1	x	7.3
C[C@H]1CN([C@@H](C)CO)C(=O)Cc2cc(NC(=O)Nc3ccc(C(F)(F)F)cc3)ccc2O[C@@H]1CN(C)S(=O)(=O)c1ccccc1	-5.1	0.3	7.8
C[C@H](CO)N1C[C@H](C)[C@@H](CN(C)S(=O)(=O)c2ccc(Cl)cc2)Oc2ccc(NC(=O)c3ccncc3)cc2C1=O	2.9	x	2.5
C[C@H](CO)N1C[C@H](C)[C@@H](CN(C)Cc2ccc(C(F)(F)F)cc2)Oc2c(NC(=O)c3nc4ccccc4s3)cccc2C1=O	61.5*	x	-48.5
C[C@H](CO)N1C[C@H](C)[C@H](CN(C)C(=O)c2ccccc2)OCCCC[C@H](C)Oc2ccc(NC(=O)Nc3ccc4c(c3)OCO4)cc2C1=O	x	0.3	x
C[C@H](CO)N1C[C@H](C)[C@H](CN(C)Cc2ccc(Oc3ccccc3)cc2)Oc2c(NC(=O)Nc3ccc(C(F)(F)F)cc3)cccc2C1=O	61.9*	x	-110.8
Cc1noc(C)c1NC(=O)Nc1ccc2c(c1)C(=O)N([C@@H](C)CO)C[C@H](C)[C@@H](CN(C)C(=O)Nc1ccc3c(c1)OCO3)O2	-21.3	x	1.5
Cc1ccc(S(=O)(=O)N(C)C[C@H]2Oc3c(NC(=O)c4nc5ccccc5s4)cccc3C(=O)N([C@@H](C)CO)C[C@@H]2C)cc1	74.7*	x	-12.1
